This is an account of results in ChEMBL document CHEMBL4014315 (J Med Chem, 2017).

A word on the IC50: it is the point on the concentration scale where inhibition reaches its midpoint. The GI50 is the concentration giving 50% growth inhibition. A word on the Ki: it is a measure of affinity in units of concentration, obtained from inhibition or displacement. High values mean weaker binding, low ones tighter binding.

Structures are written as SMILES.

In series [1] the target is T1, Broad substrate specificity ATP-binding cassette transporter ABCG2 (Homo sapiens, UniProt Q9UNQ0).
T1 sequence (Q9UNQ0 whole entry): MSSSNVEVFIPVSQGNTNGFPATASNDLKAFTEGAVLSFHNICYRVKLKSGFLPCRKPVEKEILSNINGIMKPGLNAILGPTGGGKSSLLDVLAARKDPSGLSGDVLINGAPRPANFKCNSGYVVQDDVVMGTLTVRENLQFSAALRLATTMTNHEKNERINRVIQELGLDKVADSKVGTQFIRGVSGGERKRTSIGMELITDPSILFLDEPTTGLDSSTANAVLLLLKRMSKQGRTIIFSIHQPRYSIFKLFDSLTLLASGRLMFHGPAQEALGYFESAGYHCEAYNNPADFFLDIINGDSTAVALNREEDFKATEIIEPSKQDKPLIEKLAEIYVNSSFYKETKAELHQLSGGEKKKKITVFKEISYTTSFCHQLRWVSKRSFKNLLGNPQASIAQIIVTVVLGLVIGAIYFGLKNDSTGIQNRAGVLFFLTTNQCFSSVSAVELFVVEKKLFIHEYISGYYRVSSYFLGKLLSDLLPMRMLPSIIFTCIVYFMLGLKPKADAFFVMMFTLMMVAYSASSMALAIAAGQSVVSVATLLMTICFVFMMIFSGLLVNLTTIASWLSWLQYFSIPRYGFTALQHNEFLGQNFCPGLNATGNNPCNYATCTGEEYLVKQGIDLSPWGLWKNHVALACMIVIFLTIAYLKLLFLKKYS
Nature of the series: Inhibition of recombinant human GFP-fused ABCG2 expressed in MDCK2 cells assessed as reduction in Hoechst 33342 efflux preincubated for 30 mins followed by Hoechst 33342 addition measured immediately at 60 sec time interval for 120 mins by fluorescence assay. The class given is cell-based. In short, it runs like this: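 Hoechst 33342 accumulation assay: the dye is an ABCG2 substrate whose fluorescence rises when bound to DNA or embedded in membrane. Intracellular accumulation serves as the read-out of transporter inhibition.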

Series [2] concerns the target T2, ABCG2 (Homo sapiens, UniProt Q9UNQ0).
T2 sequence (Q9UNQ0 whole entry): T1 sequence (Q9UNQ0 whole entry)
Nature of the series: Inhibition of recombinant human GFP-fused ABCG2 expressed in MDCK2 cells assessed as reduction in Hoechst 33342 efflux at […] preincubated for 30 mins followed by Hoechst 33342 addition measured immediately at 60 sec time interval for 120 mins by fluorescence assay relative to Ko143. The series is classed as cell-based. Conditions: MDCK2 cells expressing recombinant GFP-fused human ABCG2, probe Hoechst 33342, read-out: Imax; call rule not given here.

Series [3] is described as follows: Cytotoxicity against ABCG2 over-expressing MDCK2 cells assessed as cell growth inhibition after 72 hrs by MTT assay. The conditions noted are these: dog. The series is classed as ADME, cell-based, Canis lupus familiaris, MDCK-II. A general note: Tetrazolium dyes change colour on reduction, which living cells bring about.
Series [4] in a line: Cytotoxicity against MDCK2 cells assessed as cell growth inhibition after 72 hrs by MTT assay. The series is classed as cell-based, Canis lupus familiaris, MDCK-II. Conditions: dog.
Series [5] can be described thus: Therapeutic index, ratio of GI50 for ABCG2 over-expressing MDCK2 cells to IC50 for recombinant human GFP-fused ABCG2 expressed in MDCK2 cells. The class given is cell-based.
Series [6] concerns the target T1, Broad substrate specificity ATP-binding cassette transporter ABCG2. The experiment in a line: Inhibition of ABCG2 (unknown origin) ATPase activity expressed in baculovirus infected high five cell membranes by ascorbic acid/ammonia molybdate reaction-based colorimetric analysis. In short, it runs like this:
(§1)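 Colorimetric ATPase assay of ABCG2 membranes; activity expressed relative to control. Where data were biphasic, a combined increasing plus decreasing logistic equation with the Hill coefficient fixed at one was fitted, giving an activating and an inactivating K.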

For series [7] the target is unchanged. The experiment in a line: Mixed type inhibition of recombinant human GFP-fused ABCG2 expressed in MDCK2 cells preincubated for 30 mins followed by varying levels of Hoechst 33342 addition measured immediately at 60 sec time interval for 120 mins by Cornish-Bowden plot analysis. Conditions: 2 h. The class given is cell-based. In short, it runs like this:
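Kinetics were run with Hoechst 33342 as the fluorescent ABCG2 substrate at varying levels, combined with several modulator concentrations. Data were analysed by double-reciprocal Lineweaver-Burk, half-reciprocal Hanes-Woolf and Cornish-Bowden direct linear plots. Changes in Vmax and KM with modulator concentration defined the mode: competitive, non-competitive or mixed type.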

Series [8] deals with T2, ABCG2. Nature of the series: Activation of ABCG2 (unknown origin) ATPase activity expressed in baculovirus infected high five cell membranes assessed as protein Vmax at 0.5 uM by ascorbic acid/ammonia molybdate reaction-based colorimetric analysis relative to basal control. The conditions noted are these: read-out: Vmax. In short, it runs like this:
as §1

For series [9], the target named is T2, ABCG2. Nature of the series: Activation of ABCG2 (unknown origin) ATPase activity expressed in baculovirus infected high five cell membranes assessed as protein Vmax at 35 uM by ascorbic acid/ammonia molybdate reaction-based colorimetric analysis relative to basal control. The conditions noted are these: read-out: Vmax. In short, it runs like this:
as §1

Take `FC(F)(F)c1cccc(Nc2nc(-c3ccncc3)nc3ccccc23)c1`: the IC50 in [1] worked out at 0.216 µM. In addition, the Emax at 2 h in series [2] is 80 to 110%. Moreover, the GI50 at 72 h in series [3] was 12.6 µM; in series [4] it was 12.3 µM. Moreover, in series [5], the TI stood at 58.3. The Ki in series [6] was determined as 28 µM. Besides, the “inhibition (INH)” value in [7] is listed as “Active”. The Emax at 0.5 µM in series [8] turned out to be 155%. Also, the Emax at 35 µM in [9] was 25%.
